Screens as filed in PubChem BioAssay.
SENP6 inh – blocks the human protease SENP6 | actives 1.8% (n = 330,000) | inhibition, % at 10 µM | Recombinant SENP6 catalytic domain, aminoluciferin luminescence;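 active = inhibition above about 50% at the single tested dose, limit read from the data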;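 note: plate controls were DMSO wells with enzyme for no effect and DMSO wells lacking enzyme for full effect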
SENP8 block-1 – SENP8 (human) protease inhibition; Q96LD8; recombinant SENP8, Nedd8 substrate fluorescence; inhibition, % at 20 µM; actives 0.64% (n = 360,000); AID 602440; in the data active = inhibition mostly above about 40%, no sharp cut-off; inactive = mostly below about 27%
SENP1 FRET inh – blocks the human SENP1 SUMO protease catalytic domain; Q9P0U3; recombinant SENP1 catalytic domain, CyPet-SUMO1-YPet FRET cleavage; inhibition, % at 10 µM; actives 0.21% (n = 360,000); AID 624204;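 active = inhibition at least 30% at 10 µM, raw YFP signal under a set limit, fluorescence ratio 0.5 to 1.5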;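 note: 0% = enzyme with DMSO and 100% = no enzyme wells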
Target sequence (Q9P0U3 419-644 limits assumed): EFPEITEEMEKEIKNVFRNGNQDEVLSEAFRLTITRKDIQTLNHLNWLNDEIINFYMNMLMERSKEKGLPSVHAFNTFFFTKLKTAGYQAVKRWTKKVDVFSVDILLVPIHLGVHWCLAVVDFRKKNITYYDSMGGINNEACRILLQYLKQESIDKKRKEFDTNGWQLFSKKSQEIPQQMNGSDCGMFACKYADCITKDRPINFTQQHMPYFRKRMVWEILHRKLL
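Assay system: hSENP1 catalytic domain, recombinant. Amount: SENP1 enzyme, 20 pM final. Schedule: 50 min reaction, RT, dark. Technique: FRET, CFP and YFP emission. Control set: no-enzyme wells low, DMSO-plus-enzyme wells high control.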
NRP1-CendR mod – NRP-1/CendR interaction modulation; O14786; FAM-RPARPAR peptide binding to NRP-1, fluorescence polarization; inhibition, % at 25 µM; actives 0.85% (n = 360,000); AID 602438;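 active = inhibition or corrected inhibition above about 18%, plus a signal ratio from 0.5 to 1.5, limit read from the data, passing the limit was not always enough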
SENP8 block-2 – SENP8 protease inhibition | Q96LD8 | purified SENP8, Z-RLRGG-aminoluciferin cleavage, luminescence | inhibition, % at 10 µM | actives 1.2% (n = 330,000); in the data active = inhibition above about 50%
SENP7 inh – SENP7 protease inhibition; Q9BQF6; recombinant SENP7, Z-RLRGG-aminoluciferin luminescence, 40 min; actives 1.5% (n = 330,000); inhibition, % at 5 µM;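 active = inhibition above about 50% at the single test dose, limit read from the data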;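 note: plate controls were DMSO with enzyme for no effect and no enzyme buffer wells for full effect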
SENP8 confirm – confirmation of human SENP8 protease inhibitors | inhibition, % at 12.5 µM | actives 40% (n = 6,200) | Recombinant SENP8, Z-RLRGG-aminoluciferin luminescence, 60 min | AID 488912 | shares compounds with SENP7 inh;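 active = mean inhibition across replicates above about 50%, limit read from the data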
SENP6 conf – human SENP6 inhibition, confirmed; recombinant SENP6, Z-RLRGG-aminoluciferin luminescence; shares compounds with SENP7 inh; inhibition, % at 12.5 µM; actives 58% (n = 6,200)
SENP7 confirm – confirmation of human SENP7 protease inhibitors; shares compounds with SENP7 inh; recombinant SENP7, Z-RLRGG-aminoluciferin luminescence, 40 min; inhibition, % at 12.5 µM; actives 69% (n = 6,200)
Casp3 select – selectivity test for SENP inhibitors: human caspase-3 inhibition; actives 60% (n = 6,200); purified caspase-3, Z-DEVD-aminoluciferin luminescence, 60 min; inhibition, % at 12.5 µM; shares compounds with SENP7 inh; AID 488918;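 active = mean inhibition above about 50%, limit read from the data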;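 note: plate controls were enzyme with DMSO for no effect and wells without caspase-3 for full effect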
SENP luc ctr – interferes with luciferase luminescence in SENP counter-screen; inhibition, % at 12.5 µM; Pre-incubated SENP8/Z-RLRGG-aminoluciferin, luciferase luminescence interference; shares compounds with SENP7 inh; actives 39% (n = 6,200);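 active = mean inhibition above about 50% when retested at one dose, limit read from the data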;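 note: plate controls were DMSO wells with completed reaction for no effect and substrate without enzyme for full effect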
An asterisk follows results filed as active; / = no result given. Sampled rows, rich in hits. Any-hit rate of the full collection: about 3.3%.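 Rule for the calls, unless noted: active = mean inhibition above about 50% in the one-dose retest (limit read from the data); inactive = the rest.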

SMILES | SENP6 inh | SENP8 block-1 | SENP1 FRET inh | NRP1-CendR mod | SENP8 block-2 | SENP7 inh | SENP8 confirm | SENP6 conf | SENP7 confirm | Casp3 select | SENP luc ctr
COC(=O)CCCC[C@@H]1O[C@H](CCc2ccccc2)CC2=C1C(=O)OC(C)(C)O2 | / | 16 | 1 | -16 | / | / | / | / | / | / | /
COc1ccc(CC(=O)NCc2ccccc2)cc1 | -2 | 7 | 1 | 0 | 3 | 10 | / | / | / | / | /
O=C(/C=C/c1ccccc1Cl)c1ccc(O)cc1 | 90* | 22 | -1 | -2 | 82* | 73* | 8 | -4 | -1 | 14 | 55*
Cc1ccc(/C=C/C(=O)c2c(C)nc3ccccn23)cc1 | 16 | 7 | 1 | 0 | -18 | 103* | 32 | 19 | 33 | 5 | 22
CCc1nc2ccc(C(=O)NCCOc3ccc(OC)cc3)cn2c1N(C)C(=O)Cc1ccccc1 | / | -22 | 0 | -1 | / | / | / | / | / | / | /
Cc1cc(OCc2ccc(C(=O)n3cccn3)o2)ccc1Cl | 50* | 12 | 0 | -18 | 40 | 31 | 19 | 38 | 29 | 18 | 27
COc1ccc(-c2cc3nc[nH]c(=O)c3s2)cc1 | -11 | -335 | 1 | 5 | 28 | 46 | / | / | / | / | /
